According to ChEMBL document CHEMBL4406851, “Design, synthesis and biological evaluation of cinnamic acid derivatives with synergetic neuroprotection and angiogenesis effect” (Eur J Med Chem, 2019):

Legend:
Parameters in all cases: scale not given: the % may be the effect or the level left
[1] = Inhibition of H2O2-induced apoptosis in human HBMEC2 cells assessed as early apoptotic cells at 1.56 uM preincubated for 24 hrs followed by H2O2 addition measured after 4 hrs by Annexin V-FITC/propidium iodide staining based flow cytometry (reference value: 8.1 %); format: functional, HBMEC-2
Method in brief: (§1)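 Cells were seeded at 3.5×10^4 cells/mL in 6-well plates at 37 °C, 5% CO2. Compound was added at three concentrations for 24 h, then H2O2 (4.8 mM stock solution) to model and drug wells for 4 h. Cells were collected, washed in cold PBS and resuspended in annexin-binding buffer. Staining was annexin V-FITC 10 min, then PI 5 min, in the dark, followed by flow cytometry with quadrant gating.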

[2] = Inhibition of H2O2-induced apoptosis in human HBMEC2 cells assessed as late apoptotic cells at 3.13 uM preincubated for 24 hrs followed by H2O2 addition measured after 4 hrs by Annexin V-FITC/propidium iodide staining based flow cytometry (reference value: 29.4 %); format: functional, HBMEC-2; method in brief: as §1
[3] = test system: SH-SY5Y; test: Inhibition of H2O2-induced apoptosis in human SH-SY5Y cells assessed as early apoptotic cells at 1.56 uM preincubated for 24 hrs followed by H2O2 addition measured after 4 hrs by Annexin V-FITC/propidium iodide staining based flow cytometry (reference value: 5.4 %); format: functional; method in brief: as §1
[4] = test system: SH-SY5Y; test: Inhibition of H2O2-induced apoptosis in human SH-SY5Y cells assessed as late apoptotic cells at 3.13 uM preincubated for 24 hrs followed by H2O2 addition measured after 4 hrs by Annexin V-FITC/propidium iodide staining based flow cytometry (reference value: 26.5 %); format: functional; method in brief: as §1

`COc1cc(CNC(=O)/C=C/c2cc(OC)c(OC)cc2OC)ccc1O` gave an Activity [1] of 9.1%, an Activity [2] of 10.5% and an Activity [3] of 4.3%. For the same compound, the Activity [4] was 21%.
